PHOSPHO1 block: PubChem AID 1565; recombinant PHOSPHO1, absorbance phosphatase assay; Phosphoethanolamine/phosphocholine phosphatase (Homo sapiens), Q8TCT1; actives 1.1% (n = 290,000); inhibition, % at 13.3 µM; in the data active = inhibition above about 60%
RGS4 block: RGS4 inhibitors, primary screen, cell-based, HEK293 M3R inducible RGS4, calcium flux; actives 0.45% (n = 310,000); Fluo-4 calcium flux; stronger effect = higher value; triggered by carbachol at its EC20; Regulator of G-protein signaling 4 (Homo sapiens), P49798; B-score at 10 µM;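 active = B-score, a plate-corrected calcium signal, over three deviations above library mean, with baseline fluorescence within five deviations of library mean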;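 also: RGS4 expression induced by doxycycline in cells with stable M3 receptor; B-score is computed from the integrated fluorescence ratio over baseline after carbachol; higher B-score means a larger calcium signal and so more RGS4 inhibition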
Target sequence (P49798 whole entry, looked up): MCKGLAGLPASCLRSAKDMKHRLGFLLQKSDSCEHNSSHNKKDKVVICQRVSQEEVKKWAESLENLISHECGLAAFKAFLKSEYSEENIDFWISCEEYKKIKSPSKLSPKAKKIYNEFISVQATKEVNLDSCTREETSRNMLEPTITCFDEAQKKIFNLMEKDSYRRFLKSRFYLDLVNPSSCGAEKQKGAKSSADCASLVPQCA
MrgX1 antag: antagonists of human MrgX1 receptor, primary screen, HEK293 cells, Fluo-4 calcium flux; B-score at 10 µM; actives 1.3% (n = 310,000); BAM8-22 antagonism; stronger effect = lower value;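 active = calcium-response B-score plate-corrected more than 3 library SD below zero, starting fluorescence within 5 deviations, no agonist response on first addition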;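 also: peak minus trough fluorescence over baseline after final BAM8-22 challenge near maximal dose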
Target sequence (Q96LB2 whole entry, looked up): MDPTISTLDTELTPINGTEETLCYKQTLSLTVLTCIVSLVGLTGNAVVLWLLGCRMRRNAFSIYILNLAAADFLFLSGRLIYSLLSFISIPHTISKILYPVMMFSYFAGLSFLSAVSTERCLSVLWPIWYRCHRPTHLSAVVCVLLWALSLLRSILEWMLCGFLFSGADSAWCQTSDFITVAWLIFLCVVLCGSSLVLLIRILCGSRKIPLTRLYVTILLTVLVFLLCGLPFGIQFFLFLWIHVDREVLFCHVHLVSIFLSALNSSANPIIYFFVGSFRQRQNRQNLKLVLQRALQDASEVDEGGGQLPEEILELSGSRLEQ
RGS4 act: RGS4 potentiators or activators, primary screen, cell-based, HEK293 M3R inducible RGS4, calcium flux; actives 0.92% (n = 310,000); B-score at 10 µM; carbachol calcium flux Fluo4; stronger effect = lower value;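 active = B-score of the integrated calcium signal more than 4 SD below the library mean, with starting fluorescence not abnormally high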;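 also: negative B-score means reduced calcium response which marks RGS4 activation or potentiation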
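test system = M3R-expressing HEK293 line, RGS4 induced by doxycycline | probe or stimulus = carbachol at ECmax as muscarinic agonist stimulus | timing = dye loading 30 min 37 °C, buffer rest 30 min RT | signal = calcium dye Fluo4 fluorescence | evaluation = B score from integrated fluorescence ratio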
MrgX1 PAM: positive allosteric modulators of MrgX1, primary screen, HEK293 cells, Fluo-4 calcium flux; Mas-related G-protein coupled receptor member X1 (Homo sapiens), Q96LB2; FDSS; stronger effect = higher value; B-score at 10 µM; actives 0.63% (n = 310,000); AID 588675, 2011;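 active = plate-corrected calcium response at least 3 library SD above typical, normal starting fluorescence, not activating the receptor alone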;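 also: compound read alongside a low EC10 to EC30 dose of BAM8-22 agonist; peak minus trough fluorescence over baseline measured at the second addition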
MrgX1 agonist: agonists of human MrgX1 receptor, primary screen, HEK293 cells, Fluo-4 calcium flux; Mas-related G-protein coupled receptor member X1 (Homo sapiens), Q96LB2; Fluo-4 calcium fluorescence, agonist mode; stronger effect = higher value; B-score at 10 µM; actives 0.44% (n = 310,000); AID 588627, 2011;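 active = calcium response B-score plate-corrected fluorescence ratio at least 3 library SD, with starting fluorescence B-score inside 5 SD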
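Material – MrgX1-expressing HEK293 cells · Input – 15,000 cells seeded per well · Dosing – compound as first of three additions · Times – overnight seeding, then 1 h dark dye loading · Measured by – kinetic Fluo-4 NW fluorescence of intracellular calcium · Read-out – B-scored fluorescence response ratio · Benchmarks – positive and negative control wells on each plate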
Numbers without * were called inactive; i = inactive; . = not tested or not shown. Rows were chosen to be rich in hits. Some 4.5% of all compounds tested hit in one or more screens of this group.

SMILES | PHOSPHO1 block | RGS4 block | MrgX1 antag | RGS4 act | MrgX1 PAM | MrgX1 agonist
Cc1ccccc1CN(CC(=O)Nc1cccc([N+](=O)[O-])c1)S(=O)(=O)c1ccc(Cl)cc1 | -18 | i | i | -7.2* | i | i
C(=N\N(Cc1ccccc1)c1ccccc1)/c1cccnc1 | -16 | i | i | -7.9* | i | i
CCOC(=O)c1c(S(=O)(=O)NCC(=O)Nc2cccc(C)c2)c(C)n(C)c1C | 70* | i | i | i | i | i
Cn1c(Cc2ccc3c(c2)OCO3)nnc1SCC(=O)NC1CCCC1 | 9 | i | i | i | i | i
COc1ccc(CC(=O)OCc2cc3ccc(C)cc3[nH]c2=O)cc1 | 61* | i | i | i | i | i
Cc1ccc(NC(=S)NNC(=O)c2ccccc2OC(F)F)cc1 | 86* | i | i | i | i | i
CCN(C(=O)c1cccc(Br)c1)C1CCS(=O)(=O)C1 (stereo not drawn) | . | i | i | i | i | i
CC(=O)c1ccc2c(c1)C1C=CCC1C(c1ccncc1)N2 (stereo not drawn) | 48 | i | i | i | i | i
C[N+](C)(C)CCCNC(=O)c1ccc(/C=N/O)nc1 | -66 | i | -5.1* | i | i | i
COc1ccc(COc2cc(-c3cccc(OC)c3)nc3ccc(NC(=O)c4ccc(OC)cc4)cc23)cc1 | 67* | i | i | i | i | i
Cc1csc(NC(=O)c2ccc(S(=O)(=O)N(C)c3ccccc3)cc2)n1 | 86* | i | i | i | i | i
CCn1c(-c2cc(-c3ccccc3OC)nc3ccccc23)n[nH]c1=S | 13 | i | i | i | i | i
N#C/C(=C\C=C\c1ccccc1[N+](=O)[O-])C(=O)NC1CCCCC1 | 4 | i | i | i | 14* | i
Cc1ccc(CN2CCN(CC(=O)N/N=C/c3ccc(C)o3)CC2)cc1 | 4 | i | i | i | i | i
O=C1CCCCCN1Cc1nnc(SCc2nc3ccccc3s2)n1-c1ccccn1 | 21 | i | i | i | i | i
CCOC(=O)Nc1ccc2c(COC(=O)c3ccccc3O)cc(=O)oc2c1 | 23 | i | i | i | i | i
COCCN1C(=O)N[C@@H](c2cccc(F)c2)C(C(=O)OC)=C1C | 31 | i | i | i | i | i
CC(NS(=O)(=O)c1c(N)n(C)c(=O)n(C)c1=O)c1ccccc1 (stereo not drawn) | 29 | i | i | i | i | i
CN(C)c1ccc(N=C/C=C2\N(C)c3ccccc3C2(C)C)cc1 | 19 | i | i | i | 7.2* | i
CCOP(=O)(c1ccc(N(C)C)cc1)C(O)c1ccc(C)cc1 (stereo not drawn) | . | i | i | i | i | i
O=C(NCc1ccco1)c1ccc(COc2ccccc2[N+](=O)[O-])o1 | 37 | i | i | i | i | i
CCCn1c2ccccc2c2nnc(SC(CC)C(=O)Nc3sc4c(c3C#N)CCCC4)nc21 (stereo not drawn) | 61* | i | i | i | i | i
O=C(NNC(=S)Nc1cccc(Cl)c1)c1ccccc1OC(F)F | 0 | i | i | i | i | i
CCCc1nc(SCC(=O)N2CCCCCC2)c2c(=O)n(C)c(=O)n(C)c2n1 | 25 | i | i | i | i | i
COc1ccc(/C=N/n2c(C)nnc2C)c(OC)c1 | 48 | i | i | i | i | i
SMILES | PHOSPHO1 block | RGS4 block | MrgX1 antag | RGS4 act | MrgX1 PAM | MrgX1 agonist
Cc1cc(C(=O)NC(C)C2CCCO2)no1 (stereo not drawn) | 60* | i | i | i | i | i
CCOC(=O)/C(C#N)=C/c1cn(CCC(=O)O)nc1-c1ccc(OC)cc1 | 48 | i | i | i | i | i
O=C(CCn1cccn1)Nc1ccc2c(c1)OCCO2 | 38 | i | i | i | i | i
Cn1c(=O)c([N+](=O)[O-])c(-n2cnc3ccccc32)c2ccccc21 | 22 | i | i | i | i | 27*
O=C(CS(=O)(=O)c1ccccc1)c1cc2ccccc2oc1=O | 18 | i | i | i | i | i
COC(=O)c1ccc(NC(=O)C2CCN(C(=O)c3cc(OC)c(OC)c(OC)c3)CC2)cc1 | 106* | i | i | i | i | i
COc1ccc(CCN=C(N)C(C)c2ccccc2)cc1OC (stereo not drawn) | 25 | i | i | i | i | i
C/C(=N/NC(=O)c1ccc(C(C)(C)C)cc1)c1ccccn1 | . | 8.5* | i | i | i | i
CCCc1cc(-c2[nH]ncc2-c2ccc3c(c2)OCCCO3)c(O)cc1O | 16 | i | i | -7.9* | i | i
CCN(C(=O)c1cccnc1SC)C12CC3CC(CC(C3)C1)C2 | 19 | i | i | i | i | i
O=C(CSCc1c(Cl)cccc1Cl)Nc1ccc2c(c1)OCO2 | 7 | i | i | -7.5* | i | i
O=C(CCCCCNc1nc(=S)[nH]c2ccccc12)NCCc1ccc(Cl)cc1 | 9 | i | i | i | 9.7* | i
Cc1cccc(C)c1NC(=S)Nc1ccc(Cl)c(Cl)c1 | 34 | i | i | i | i | 32*
Cc1nc(-c2cccc(NS(=O)(=O)c3ccc4ccccc4c3)c2)cs1 | 15 | i | i | i | i | i
CNC(=O)C1CC(=O)N(CCc2ccc(OC)cc2)C(=Nc2ccc(OC)cc2)S1 (stereo not drawn) | -1 | i | i | i | i | i
COC(C(=O)NNC(=O)CCc1ccccc1)c1ccccc1 (stereo not drawn) | 49 | i | i | i | i | i
O=[N+]([O-])/C(=C\Nc1ccccc1Cl)S(=O)(=O)c1ccccc1 | 87* | . | i | . | i | i
COc1ccc(-c2csc(NC(=O)C3CCCO3)n2)cc1 (stereo not drawn) | 17 | i | i | -7* | i | i
COc1ccc(-c2cc(C3CC3)nc(SCC(=O)c3cccs3)c2C#N)cc1 | -40 | i | i | i | i | i
CCNC(=S)NNC(=O)c1cccnc1 | 11 | i | -5.3* | i | i | i
